# Results as given in ChEMBL document CHEMBL1146374, “Clubbed triazoles: a novel approach to antitubercular drugs” (Eur J Med Chem, 2007).
# Key:
# [1] = Cytotoxicity against Vero-C1008 cells at 6.25 to 50 ug/ml; format: cell-based; details: chlorocebus sabaeus
# In short: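 Vero-C-1008 cells were exposed to compounds at several concentrations across 6.25–50 µg/ml. Cytotoxicity was read out by neutral red uptake.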
# [2] = system: Mycobacterium tuberculosis; assay: Growth inhibition of Mycobacterium tuberculosis H37Rv at 6.25 ug/ml by Microplate Alamar Blue Assay; format: functional; details: read-out: GI
# In short: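 Primary single-concentration screen against M. tuberculosis H37Rv (ATCC 27294) in BACTEC 12B medium by MABA broth microdilution, read as % inhibition. Compounds that fluoresce were tested in the BACTEC 460 radiometric system. More than 95% inhibition was the activity cutoff.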
# [3] = system: Mycobacterium tuberculosis; assay: (§1) Antituberculosis activity against Mycobacterium tuberculosis H37Rv by Microplate Alamar Blue Assay; format: functional
# In short: (§2)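 MIC against M. tuberculosis H37Rv (ATCC 27294) in BACTEC 12B medium by broth microdilution (MABA). Primary actives were retested at lower concentrations. MIC is the lowest concentration giving a […] fluorescence reduction versus controls. Fluorescent compounds were run in the BACTEC 460 radiometric system. Rifampin was the reference.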
# [4] = system: Mycobacterium tuberculosis; assay: as §1; format: functional; in short: as §2; remark: listed apart in the source
# Pseudomonas aeruginosa = assay: Antibacterial activity against Pseudomonas aeruginosa at 50 to 100 uM after 24 hrs by well diffusion method; format: functional
# In short: (§3)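 Agar well diffusion: nutrient agar plates with 10 mm wells cut by sterile cork borer; 24-h subcultured bacteria swabbed onto the plates from nutrient broth. Compounds were dissolved in chloroform and added to wells at […]. Gentamycin served as the standard antibiotic.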
# Salmonella typhi = assay: Antibacterial activity against Salmonella typhi at 50 to 100 uM after 24 hrs by well diffusion method; format: functional, Salmonella enterica subsp. enterica serovar Typhi
# In short: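 Agar well diffusion on nutrient agar plates; wells cut with a 10 mm sterile cork borer. Plates swabbed with 24-h subcultured bacteria from nutrient broth. Compounds dissolved in chloroform and added to wells at a range of concentrations. Gentamycin was the standard.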
# Escherichia coli = assay: Antibacterial activity against Escherichia coli at 50 to 100 uM after 24 hrs by well diffusion method; format: functional; in short: as §3
# Staphylococcus aureus = assay: Antibacterial activity against Staphylococcus aureus at 50 to 100 uM after 24 hrs by well diffusion method; format: functional; in short: as §3
SMILES,Activity [1],inhibition of growth at 6.25 µg/mL [2] [%],MIC [3] [µg/mL],MIC [4] [µM],zone of inhibition (Pseudomonas aeruginosa) [mm],Inhibition (Salmonella typhi) [%],zone of inhibition (Escherichia coli) [mm],zone of inhibition (Staphylococcus aureus) [mm]
O=C(CSc1nnc(Cc2csc(NC(=O)CCl)n2)n1NC(=O)c1ccccc1)N/N=C/c1ccccc1,Non-toxic,98,< 6.25,0.78,,,,
CO[C@H]1/C=C/O[C@@]2(C)Oc3c(C)c(O)c4c(O)c(c(/C=N/N5CCN(C)CC5)c(O)c4c3C2=O)NC(=O)/C(C)=C\C=C\[C@H](C)[C@H](O)[C@@H](C)[C@@H](O)[C@@H](C)[C@H](OC(C)=O)[C@@H]1C [RIFAMPIN],,97,15,,,,,
NNC(=O)CSc1nnc(Cc2csc(NCCC(=O)O)n2)n1NC(=O)c1ccccc1,Non-toxic,96,< 6.25,6.25,18,12,14,20
NNC(=O)CSc1nnc(Cc2csc(NC(=O)CCl)n2)n1NC(=O)c1ccccc1,Non-toxic,98,< 6.25,3.13,16,14,12,16
NNC(=O)CSc1nnc(Cc2csc(NC(=O)c3ccccc3)n2)n1NC(=O)c1ccccc1,Non-toxic,100,< 6.25,6.25,34,29,30,33
CC(=O)Nc1nc(Cc2nnc(SCC(=O)N/N=C/c3ccccc3)n2NC(=O)c2ccccc2)cs1,Non-toxic,96,< 6.25,1.56,,,,
CC(=O)Nc1nc(Cc2nnc(SCC#N)n2NC(=O)c2ccccc2)cs1,Non-toxic,97,< 6.25,6.25,22,16,20,22
N#CCSc1nnc(Cc2csc(NC(=O)c3ccccc3)n2)n1NC(=O)c1ccccc1,Non-toxic,100,< 6.25,3.13,24,18,22,26
CC(=O)Nc1nc(Cc2nnc(S)n2N)cs1,Non-toxic,100,< 6.25,6.25,16,14,15,18
O=C(O)CCNc1nc(Cc2nnc(SCC(=O)N/N=C\c3ccccc3)n2NC(=O)c2ccccc2)cs1,Non-toxic,98,< 6.25,3.13,12,12,14,18
O=C(CSc1nnc(Cc2csc(NC(=O)c3ccccc3)n2)n1NC(=O)c1ccccc1)N/N=C/c1ccccc1,Non-toxic,98,< 6.25,0.39,30,27,30,32
CC(=O)Nc1nc(Cc2nnc(SCC(=O)NN)n2NC(=O)c2ccccc2)cs1,Non-toxic,100,< 6.25,3.13,32,24,26,32
O=C(CCl)Nc1nc(Cc2nnc(SCSc3nnc(Cc4csc(NC(=O)CCl)n4)n3NC(=O)c3ccccc3)n2NC(=O)c2ccccc2)cs1,Non-toxic,,< 6.25,,22,16,20,22
